Activation data for 54 compounds are collected here from PubChem BioAssay AID624467 (The Scripps Research Institute Molecular Screening Center, 2012).

Among all 360,000 compounds or so, about 3,600 (1%) were called active.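 How the source made its calls: active means activation above the mean activation of all test compounds in the run plus 3 SD (cut at about 38% in these data); inactive means the rest.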 For the sample, actives were picked, then their nearest neighbours and some compounds at random.

Trace amine-associated receptor 1 (Homo sapiens), sequence (Q96RJ0 whole entry, looked up): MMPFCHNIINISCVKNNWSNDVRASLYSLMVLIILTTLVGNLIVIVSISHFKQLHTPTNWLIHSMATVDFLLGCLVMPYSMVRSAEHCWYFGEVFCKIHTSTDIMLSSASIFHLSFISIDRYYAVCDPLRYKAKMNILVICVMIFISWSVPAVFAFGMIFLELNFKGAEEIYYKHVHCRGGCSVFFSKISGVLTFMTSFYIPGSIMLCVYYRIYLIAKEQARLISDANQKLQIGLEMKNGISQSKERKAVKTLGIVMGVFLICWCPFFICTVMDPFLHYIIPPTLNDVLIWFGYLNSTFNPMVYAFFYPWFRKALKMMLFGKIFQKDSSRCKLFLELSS

This assay concerns the target Trace amine-associated receptor 1 (Homo sapiens) (UniProt Q96RJ0). In words: activators of TAAR1 calcium mobilization – Fluo-8 calcium fluorescence, CHO RD-HGA16 cells, primary screen (AID 624467). The following applies: CHO RD-HGA16 TAAR1, Fluo-8 calcium fluorescence; at 3 µM; stronger effect = higher value; vehicle wells 0%, saturating PEA agonist 100%. A digest of the protocol: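 test system = CHO RD-HGA16 cells carrying human TAAR1 plus Gα16 | schedule = 17-24 h seeding, 75 min 37 °C dye, 30 min RT | compound dosing = 3 µM single concentration | control set = DMSO and PEA EC100 | replicates = n 1 | signal = Fluo-8 fluorescence, 5 s baseline then 140 s kinetic read | measure = percent activation vs PEA EC100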
(A change in cytosolic calcium serves as a functional read-out for many receptors and channels.)
As to `COc1ccccc1N1CC(C(=O)Nc2ccc(S(=O)(=O)N3CCOCC3)cc2)CC1=O` (centres undefined), the activation is 1.9% (inactive).
For `CCCc1nnc(NC(=O)CCC(=O)N2CCN(S(=O)(=O)c3ccc(OC)cc3)CC2)s1` the value was 4.53% (inactive).
Turning to `CSc1ccccc1NC(=O)C(C)N1C(=O)c2ccccc2S1(=O)=O` (centres undefined), the activation was 2.86% (inactive).
On to `CC(C)(C)NC(=O)NC(=O)COC(=O)Cc1ccc(Cl)cc1Cl`, for which the activation was -2.34% (inactive).
The figure for `O=C(c1noc2c1CCCC2)N1CCc2ccccc2C1` is 54.6% (active); for `C=CCOc1ccc(C(=O)Nc2ccccc2C(=O)N2CCCC2)cc1` it is -0.26% (inactive); for `COc1cc2c(cc1OC)CN(C(C)C(=O)Nc1cccc(S(=O)(=O)N3CCOCC3)c1)CC2` (centres undefined) it is 0.59% (inactive).
For the compound `O=C1Nc2ccccc2C1=NN=Cc1ccco1`, the activation was 0.51% (inactive).
As to `NC(=O)Nc1ccccc1C(=O)NCCc1ccccc1`, the activation was 10.1% (inactive).
For `COc1ccc(CC(N)c2csc(NC(=O)NC(c3ccccc3)c3ccccc3)n2)cc1` (centres undefined) the value was 21.8% (inactive); for `O=C1CCN(CCc2ccccc2)CCN1CCOc1ccccc1`, 19.8% (inactive).
For `CCOc1ccc(/C=C(/NC(=O)c2ccccc2)C(=O)NCCC(=O)O)cc1` the value was 5.67% (inactive); for `Cc1ccc(N2C(=O)CC(NCc3ccc4c(c3)OCO4)C2=O)cc1Cl` (centres undefined), 1.12% (inactive).
For `CSCCC(NS(=O)(=O)c1ccc2c(c1)oc(=O)n2C)C(=O)NC1CCCc2ccccc21` (centres undefined) the value was 4.94% (inactive); for `COCc1[nH]nc2c1C(c1ccccc1)N(c1ccccc1)C2=O` (centres undefined), 0.37% (inactive).
As for `Cc1cc(Br)cn2c(Cc3ccccc3C(F)(F)F)c(-c3ccc(C#N)cc3)nc12`, the activation is 0.31% (inactive).
For `CCOC(=O)c1cnc(SC)nc1Sc1ccc(Cl)cc1Cl` the value was 9.74% (inactive); for `Cc1cccc(NC(=O)CN2C(=O)CNC2=O)c1`, 6.24% (inactive); for `CCOC(=O)c1cc2c(=O)[nH]c(C(Cl)(Cl)Cl)nc2o1`, 2.83% (inactive).
The figure for `CCCc1cc(C(=O)Nc2ccc(Cl)cn2)cs1` is 0.75% (inactive); for `CC1CCCN(c2ccc(C(=O)NCCc3ccccc3)cn2)C1` (centres undefined) it is 41.2% (active); for `COc1ccc2cc(-c3[nH]ncc3CNCCn3nc(C)cc3C)ccc2c1` it is 44% (active).
The figure for `NC(N)=N/N=C/c1ccc(OCc2ccc(Cl)cc2Cl)cc1` is 84.3% (active); for `COc1cccc(CNc2nc(NCc3ccccc3OC)nc3ccsc23)c1` it is 3.04% (inactive).
`Cn1c(=O)c(=O)n(C)c2cc(S(=O)(=O)NCCc3ccccc3)ccc21`: the activation is 82.3% (active).
For `CCCCNS(=O)(=O)CCNCc1ccccc1OC`, the activation was -1.08% (inactive).
For `c1ccc2c(NC3C4CC5CC(C4)CC3C5)nc(N3CCOCC3)nc2c1` (centres undefined), the activation is 28.9% (inactive).
The figure for `Cc1nc2ccccc2n1CC(=O)N/N=C/c1cccs1` is 41% (active).
On to `CCOc1ccc(Br)cc1S(=O)(=O)N1CCC(C(=O)O)CC1`, for which the activation was -0.19% (inactive).
The figure for `Cc1cc2c(nc1C)CCCN2C` is 0.42% (inactive).
On to `Cc1ccc(O)c(NC(=S)NC(=O)COc2ccc(Br)cc2)c1`, for which the activation was 108% (active).
For `Cc1cc2nc3c(=O)[nH]c(=O)nc-3n(C[C@H](O)[C@H](O)[C@H](O)CO)c2cc1C` the value was 45.3% (active); for `CCN(c1ccccc1)S(=O)(=O)c1cccc(C(=O)NCc2ccccc2CN2CCOCC2)c1`, 5.65% (inactive).
For `C=CCN1CN(S(=O)(=O)c2ccc(OC)cc2)c2nc3ccccc3nc21` the value was 2.16% (inactive).
The figure for `COc1ccccc1-c1ccc([C@@H]2C[C@H]3[C@H](CON3C)CN2S(=O)(=O)c2cc(Cl)cc(Cl)c2)cc1` is 0.17% (inactive); for `CN(c1ccccc1)S(=O)(=O)c1ccc(C(=O)NCc2cccnc2)cc1` it is 3.27% (inactive).
As for `CCC(c1nnnn1C1CCCC1)N(Cc1cccs1)Cc1cc2cccc(C)c2[nH]c1=O` (centres undefined), the activation is 2.02% (inactive).
On to `C=CCNC(=O)COC(=O)c1ccccc1C(=O)N(C)C1CCCCC1`, for which the activation was 5.08% (inactive).
For `O=C(C[C@@H]1C/C=C\CCC(=O)OC[C@@H]2CCCN2C1=O)NCCO` the value was 13.4% (inactive); for `O=C(O)C1C2C=CC(O2)C1C(=O)Nc1ccccn1` (centres undefined), 2.36% (inactive); for `O=P(O)(CP(=O)(c1ccccc1)c1ccccc1)c1ccccc1`, 12.7% (inactive).
The figure for `Cc1ccccc1-c1nc(CS(=O)(=O)CC(=O)N2CCc3ccccc3C2)c(C)o1` is 45.5% (active).
In the case of `COc1cccc(NC(=O)Nc2nnc(N3CCCCC3C)s2)c1` (centres undefined), the activation is 0.7% (inactive).
In the case of `O=S(=O)(Cc1ccc(Cl)cc1Cl)c1ccc(Cl)cc1`, the activation is 6.28% (inactive).
For `O=C(CC1NCCc2ccccc21)Nc1cccc(Cl)c1` (centres undefined), the activation is 9.23% (inactive).
For `CC(C)CNc1cccc2c1S(=O)(=O)N[C@H](C)CO2` the value was -0.59% (inactive).
For `COc1cccc(CNC(=O)c2nnn(CC(=O)Nc3cc(C)ccc3C)c2N)c1` the value was 2.69% (inactive).
The figure for `CN(C)S(=O)(=O)c1cc(C(=O)Nc2ccn(C)n2)c(Cl)cc1Cl` is 2.93% (inactive); for `COc1ccc(CC(N)c2csc(NC(=O)Cc3ccccc3)n2)cc1` (centres undefined) it is 56.1% (active).
Take `CCOc1ncccc1C(=O)OCC(=O)c1c[nH]c2ccccc12`: the activation is 14.1% (inactive).
For `COc1ccc(-n2cc(CNC3CCOCC3)c(-c3cccc(F)c3)n2)cc1` the value was 7.84% (inactive); for `O=C(/C=C/[C@H]1O[C@@H](n2cnc3c(NC(=O)c4ccccc4)ncnc32)[C@H](O)[C@@H]1O)NCc1ccccc1`, 54.8% (active).
For `COc1ccccc1OC(C)C(=O)Nc1ccc(S(=O)(=O)Nc2nccs2)cc1` (centres undefined) the value was 3.3% (inactive).
With `O=C(Nc1ccc(S(=O)(=O)Nc2ncccn2)cc1)C12CC3CC(CC(C3)C1)C2`, the activation was 0.17% (inactive).
